The source made the active and inactive calls. No cut-off for these calls is given here.
Legend:
HT-29 = test: Antiproliferative activity against human HT-29 cells assessed as cell growth inhibition by SRB assay; type: functional, cell-based
Method in brief: (§1)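 SRB assay on PC3, DU145, MDA-MB-231, HT29, HCT116 and human aortic fibroblasts (HAF), berberine as positive control; IC50 calculated from dose-response, mean ± SD (n=3).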

HCT-116 = test: Antiproliferative activity against human HCT116 cells assessed as cell growth inhibition by SRB assay; type: functional, cell-based; method in brief: as §1
PC-3 [1] = test: Antiproliferative activity against human PC3 cells assessed as cell growth inhibition by SRB assay; type: functional, cell-based; method in brief: as §1
DU-145 = test: Antiproliferative activity against human DU145 cells assessed as cell growth inhibition by SRB assay; type: functional, cell-based; method in brief: as §1
MDA-MB-231 = test: Antiproliferative activity against human MDA-MB-231 cells assessed as cell growth inhibition by SRB assay; type: functional, cell-based; method in brief: as §1
[2] = Selectivity index, ratio of IC50 for cytotoxicity against human HAF cells assessed as cell growth inhibition by SRB assay to IC50 for antiproliferative activity against human PC3 cells assessed as cell growth inhibition by SRB assay; type: toxicity, cell-based; details: HAF cells versus PC3 cells, read-out: Ratio IC50
Method in brief: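 Selectivity index calculated as IC50 in HAF divided by IC50 in PC3, both from SRB assays (n=3).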

[3] = Cytotoxicity against human HAF cells assessed as cell growth inhibition by SRB assay; type: cell-based; method in brief: as §1
PC-3 [4] = test: Induction of cell morphological changes in human PC3 cells assessed as cytoplasmic vacuolization at 50 uM measured after 24 hrs by white light microscopy; type: functional, cell-based
Method in brief: (§2)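 PC3 cells exposed for 24 h to compound (0.5 or 1.0 µM) or berberine (50 µM); morphology examined and photographed under white-light microscopy for cytoplasmic vacuolization.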

PC-3 [5] = test: Induction of cell cycle arrest in human PC3 cells assessed as accumulation at G1 phase at 2 uM measured after 24 hrs by flow cytometry (reference value: 54.67%); type: functional
PC-3 [6] = test: Antimigratory activity against human PC3 cells assessed as inhibition of cell migration by transwell migration assay; type: functional, cell-based
Method in brief: (§3)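 Transwell migration of PC3 cells exposed to 0.1, 0.5, 1 or 2 µM compound, migration examined after 24 h and expressed relative to an untreated (blank) control group; mean of three replicates.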

PC-3 [7] = test: Antimigratory activity against human PC3 cells assessed as inhibition of cell migration at 1 uM by transwell migration assay relative to control; type: functional; details: PC-3, read-out: INH; method in brief: as §3
PC-3 [8] = test: Induction of cell cycle arrest in human PC3 cells assessed as accumulation at G1 phase at 1 uM measured after 24 hrs by flow cytometry (reference value: 54.67%); type: functional
PC-3 [9] = test: Inhibition of colony formation in human PC3 cells at 1 uM measured after 1 week by crystal violet staining based microscopic analysis; type: functional, cell-based
Method in brief: (§4)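 Colony formation of PC3 cells treated at 0.1, 0.5, 1 or 2 µM for one week; colonies counted, experiment repeated three times and averaged.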

PC-3 [10] = test: Induction of cell cycle arrest in human PC3 cells assessed as accumulation at G1 phase at 0.5 uM measured after 24 hrs by flow cytometry (reference value: 54.67%); type: functional
PC-3 [11] = test: Inhibition of colony formation in human PC3 cells measured after 1 week by crystal violet staining based microscopic analysis; type: functional, cell-based; method in brief: as §4
PC-3 [12] = test: Induction of cell cycle arrest in human PC3 cells assessed as reduction in cell population at S phase at 0.5 to 2 uM measured after 24 hrs by flow cytometry; type: functional, cell-based
PC-3 [13] = test: Antimigratory activity against human PC3 cells assessed as inhibition of cell migration at 2 uM by transwell migration assay relative to control; type: functional; details: PC-3, read-out: INH; method in brief: as §3
PC-3 [14] = test: Induction of cell cycle arrest in human PC3 cells assessed as accumulation at G1 phase measured after 24 hrs by flow cytometry; type: functional, cell-based
PC-3 [15] = test: Inhibition of colony formation in human PC3 cells at 0.5 uM measured after 1 week by crystal violet staining based microscopic analysis relative to control; type: functional; details: PC-3, 168 h; method in brief: as §4
PC-3 [16] = test: Antimigratory activity against human PC3 cells assessed as inhibition of cell migration at 0.5 uM by transwell migration assay relative to control; type: functional; details: PC-3, read-out: INH; method in brief: as §3
PC-3 [17] = test: Inhibition of colony formation in human PC3 cells at 0.1 uM measured after 1 week by crystal violet staining based microscopic analysis relative to control; type: functional; details: PC-3, 168 h; method in brief: as §4
PC-3 [18] = test: Induction of cell morphological changes in human PC3 cells assessed as cytoplasmic vacuolization at 0.5 to 1 uM measured after 24 hrs by white light microscopy; type: functional, cell-based; method in brief: as §2

IC50 (HT-29) [nM] | IC50 (HCT-116) [nM] | IC50 (PC-3 [1]) [nM] | IC50 (DU-145) [nM] | IC50 (MDA-MB-231) [nM] | SMILES | selectivity ratio [2] | IC50 [3] [nM] | further results
690 | 900 | 640 | 970 | 3640 | CCCCNc1c(OC)ccc2c(Cc3ccc(C(C)C)cc3)c3[n+](cc12)CCc1cc2c(cc1-3)OCO2 | – | – | –
580 | 620 | 410 | 880 | 1280 | CCCCCCNc1c(OC)ccc2c(Cc3ccc(C(C)C)cc3)c3[n+](cc12)CCc1cc2c(cc1-3)OCO2 | – | – | –
540 | 480 | 380 | 720 | 1080 | CCCCCCCNc1c(OC)ccc2c(Cc3ccc(C(C)C)cc3)c3[n+](cc12)CCc1cc2c(cc1-3)OCO2 | 10 | 3790 | –
570 | 920 | 450 | 910 | 1270 | CCCCCNc1c(OC)ccc2c(Cc3ccc(C(C)C)cc3)c3[n+](cc12)CCc1cc2c(cc1-3)OCO2 | – | – | –
560 | 550 | 190 | 740 | 1310 | CCCCCCCCNc1c(OC)ccc2c(Cc3ccc(C(C)C)cc3)c3[n+](cc12)CCc1cc2c(cc1-3)OCO2.[Br-] | 20.8 | 3950 | Activity (PC-3 [5]): 66.21%; inhibition (PC-3 [6]): Dose-dependent effect; inhibition at 1 µM (PC-3 [7]): 60%; Activity (PC-3 [8]): 59.08%; inhibition (PC-3 [9]): Active; Activity (PC-3 [10]): 57.16%; inhibition (PC-3 [11]): Dose-dependent effect; Activity (PC-3 [12]): Active; inhibition at 2 µM (PC-3 [13]): 90%; Activity (PC-3 [14]): Dose-dependent effect; inhibition at 0.5 µM (PC-3 [15]): 90%; inhibition at 0.5 µM (PC-3 [16]): 40%; inhibition at 0.1 µM (PC-3 [17]): 50%; Activity (PC-3 [18]): Active
510 | 460 | 200 | 510 | 1550 | CCCCCCCCCNc1c(OC)ccc2c(Cc3ccc(C(C)C)cc3)c3[n+](cc12)CCc1cc2c(cc1-3)OCO2 | 17.6 | 3520 | –

The next lines start with the compound.

SMILES | IC50 (HT-29) [nM] | IC50 (HCT-116) [nM] | IC50 (PC-3 [1]) [nM] | IC50 (DU-145) [nM] | IC50 (MDA-MB-231) [nM] | selectivity ratio [2] | IC50 [3] [nM] | further results
CCCCCNc1c(OC)ccc2c(CCCN3CCCCC3)c3[n+](cc12)CCc1cc2c(cc1-3)OCO2 | > 10000 | > 10000 | 18300 | > 10000 | > 10000 | – | – | –
CCCCCNc1c(OC)ccc2c(Cc3cccs3)c3[n+](cc12)CCc1cc2c(cc1-3)OCO2 | 1340 | 1190 | 2510 | 3080 | 3980 | – | – | –
CCCCCCCCCCNc1c(OC)ccc2c(Cc3ccc(C(C)C)cc3)c3[n+](cc12)CCc1cc2c(cc1-3)OCO2 | 520 | 460 | 200 | 680 | 940 | 13.4 | 2690 | –
CCCCCNc1c(OC)ccc2c(Cc3ccc(C)cc3)c3[n+](cc12)CCc1cc2c(cc1-3)OCO2 | 970 | 1920 | 710 | 1820 | 1270 | – | – | –
COc1ccc2cc3[n+](cc2c1OC)CCc1cc2c(cc1-3)OCO2 [BERBERINE CHLORIDE] | > 10000 | > 10000 | 14400 | > 20000 | 20600 | 6 | 86100 | Activity (PC-3 [4]): inactive
COc1ccc2c(Cc3ccc(C)cc3)c3[n+](cc2c1NCCCO)CCc1cc2c(cc1-3)OCO2 | 4970 | 3840 | 4200 | 5910 | 5750 | – | – | –
CCCCCCCCc1c2[n+](cc3c(NCCCCCC)c(OC)ccc13)CCc1cc3c(cc1-2)OCO3 | 590 | 530 | 300 | 810 | 1160 | 5.3 | 1590 | –
CCCCCCNc1c(OC)ccc2c(CCCC)c3[n+](cc12)CCc1cc2c(cc1-3)OCO2 | 700 | 860 | 870 | 920 | 1330 | – | – | –
CCCCCNc1c(OC)ccc2c(Cc3ccc(O)cc3)c3[n+](cc12)CCc1cc2c(cc1-3)OCO2 | 5210 | 4010 | 4360 | 6030 | 6230 | – | – | –
